ChEMBL document CHEMBL1833861 (J Med Chem, 2011)
Active and inactive are the calls of the source. The calls are words filed in the database; no cut-off is given here.

Tests used:
Mus musculus [1] = experiment: Antidepressant activity in BALB/cJ mouse assessed as decrease in immobility time at 10 mg/kg, po after 30 mins by forced swim test; format: functional, organism-based; parameters: dose 10 mg/kg
In short: (§1)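 Male BALB/cJ mice, 8–10 weeks old, dosed by oral gavage with compound in injectable water (10 mL/kg). Sertraline served as positive control. Forced swim begins 30 min after dosing, in a cylinder with 12 cm of 23 ± 1 °C water; total immobility recorded over 6 min. ANOVA followed by Newman-Keuls post hoc test.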

Mus musculus [2] = experiment: Antidepressant activity in BALB/cJ mouse assessed as decrease in immobility time at 1 mg/kg, ip after 30 mins by forced swim test; format: functional, organism-based; parameters: dose 1 mg/kg
In short: (§2)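 Male BALB/cJ mice, 8–10 weeks old; compound in injectable water given ip at 10 mL/kg. Sertraline (10 or 20 mg/kg) served as positive control. 30 min post-dose, each mouse placed in a glass cylinder with 12 cm of 23 ± 1 °C water; immobility (floating) timed over a 6 min trial. n = 10/group; ANOVA with post hoc test.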

Mus musculus [3] = experiment: Ex vivo receptor occupancy at beta2 nAChR in BALB/cJ mouse brain at 3 mg/kg, ip after 30 mins; format: functional; conditions: route intraperitoneal
In short: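 Male BALB/cJ mice, 8–10 weeks old, dosed IP at 3 mg/kg (water vehicle, 10 mL/kg); vehicle controls received water. Brains collected 30 min after dosing, matching the forced-swim timing. β2* nAChR occupancy measured ex vivo in thalamus.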

Mus musculus [4] = experiment: Antidepressant activity in BALB/cJ mouse assessed as decrease in immobility time at 3 mg/kg, ip after 30 mins by forced swim test; format: functional, organism-based; parameters: dose 3 mg/kg; in short: as §2
Mus musculus [5] = experiment: Antidepressant activity in BALB/cJ mouse assessed as decrease in immobility time at 3 mg/kg, po after 30 mins by forced swim test; format: functional, organism-based; parameters: dose 3 mg/kg; in short: as §1
[6] = target: Beta-1 adrenergic receptor (Homo sapiens) (UniProt P08588); experiment: Binding affinity to beta1 adrenergic receptor at 10 uM by radioligand displacement assay
Liver = experiment: Metabolic stability in mouse liver microsomes at 1 uM; format: ADME, Microsome
[7] = target: Alpha-1D adrenergic receptor (Homo sapiens) (UniProt P25100); experiment: Binding affinity to Alpha-1D adrenergic receptor at 10 uM by radioligand displacement assay
[8] = target: T1, Kappa-type opioid receptor (Homo sapiens, UniProt P41145); experiment: Binding affinity to kappa opioid receptor at 10 uM by radioligand displacement assay
[9] = Binding affinity to rat benzodiazepine receptor at 10 uM by radioligand displacement assay
[10] = target: 5-hydroxytryptamine receptor 1E (Homo sapiens) (UniProt P28566); experiment: Binding affinity to 5HT1E receptor at 10 uM by radioligand displacement assay
[11] = Binding affinity to 5HT3 receptor at 10 uM by radioligand displacement assay
Plasma = experiment: Plasma protein binding in CD1 mouse at 10 uM; format: ADME, cell-free
[12] = target: Alpha-2C adrenergic receptor (Homo sapiens) (UniProt P18825); experiment: Binding affinity to Alpha-2C adrenergic receptor at 10 uM by radioligand displacement assay
[13] = target: Beta-2 adrenergic receptor (Homo sapiens) (UniProt P07550); experiment: Binding affinity to beta2 adrenergic receptor at 10 uM by radioligand displacement assay
Rattus norvegicus = organism: Rattus norvegicus; experiment: Selectivity ratio of Ki for rat alpha4beta2 nAChR over Ki for rat alpha3beta4 nAChR
[14] = Binding affinity to GABAA receptor at 10 uM by radioligand displacement assay
[15] = target: Neuronal acetylcholine receptor; alpha3/beta4 (Rattus norvegicus, UniProt P04757+P12392); experiment: Displacement of [3H]epibatidine from rat alpha3beta4 nAChR receptor; format: protein-complex assay
[16] = Inhibition of cytochrome P450; format: ADME
In short: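 Inhibitory potential tested against nine different CYP450 enzymes.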

[17] = target: D(4) dopamine receptor (Homo sapiens) (UniProt P21917); experiment: Binding affinity to dopamine D4 receptor at 10 uM by radioligand displacement assay
[18] = target: 5-hydroxytryptamine receptor 1B (Homo sapiens) (UniProt P28222); experiment: Binding affinity to 5HT1B receptor at 10 uM by radioligand displacement assay
[19] = target: 5-hydroxytryptamine receptor 7 (Homo sapiens) (UniProt P34969); experiment: Binding affinity to 5HT7 receptor at 10 uM by radioligand displacement assay
[20] = target: Neuronal acetylcholine receptor; alpha4/beta4 (Rattus norvegicus, UniProt P09483+P12392); experiment: Displacement of [3H]epibatidine from rat alpha4beta4 nAChR receptor; format: protein-complex assay
[21] = target: Muscarinic acetylcholine receptor M2 (Homo sapiens) (UniProt P08172); experiment: Binding affinity to muscarinic M2 receptor at 10 uM by radioligand displacement assay
[22] = target: Muscarinic acetylcholine receptor M3 (Homo sapiens) (UniProt P20309); experiment: Binding affinity to muscarinic M3 receptor at 10 uM by radioligand displacement assay
[23] = target: 5-hydroxytryptamine receptor 2B (Homo sapiens) (UniProt P41595); experiment: Binding affinity to 5HT2B receptor at 10 uM by radioligand displacement assay
[24] = target: 5-hydroxytryptamine receptor 1A (Homo sapiens) (UniProt P08908); experiment: Binding affinity to 5HT1A receptor at 10 uM by radioligand displacement assay
[25] = target: Sodium-dependent noradrenaline transporter (Homo sapiens) (UniProt P23975); experiment: Binding affinity to NET at 10 uM by radioligand displacement assay
[26] = target: D(1A) dopamine receptor (Homo sapiens) (UniProt P21728); experiment: Binding affinity to dopamine D1 receptor at 10 uM by radioligand displacement assay
[27] = target: Neuronal acetylcholine receptor; alpha3/beta2 (Rattus norvegicus, UniProt P04757+P12390); experiment: Displacement of [3H]epibatidine from rat alpha3beta2 receptor; format: protein-complex assay
[28] = target: Alpha-2B adrenergic receptor (Homo sapiens) (UniProt P18089); experiment: Binding affinity to alpha2B adrenergic receptor at 10 uM by radioligand displacement assay
[29] = Binding affinity to sigma2 receptor at 10 uM by radioligand displacement assay
Mus musculus [30] = experiment: Antidepressant activity in BALB/cJ mouse assessed as decrease in immobility time at 1 mg/kg, po after 30 mins by forced swim test; format: functional, organism-based; parameters: dose 1 mg/kg; in short: as §1
[31] = target: 5-hydroxytryptamine receptor 6 (Homo sapiens) (UniProt P50406); experiment: Binding affinity to 5HT6 receptor at 10 uM by radioligand displacement assay
[32] = target: Sodium-dependent serotonin transporter (Homo sapiens) (UniProt P31645); experiment: Binding affinity to SERT at 10 uM by radioligand displacement assay
[33] = target: 5-hydroxytryptamine receptor 1D (Homo sapiens) (UniProt P28221); experiment: Binding affinity to 5HT1D receptor at 10 uM by radioligand displacement assay
[34] = target: T2, Neuronal acetylcholine receptor; alpha4/beta2 (Homo sapiens, UniProt P17787+P43681); experiment: Antagonist activity at human alpha4beta2 nAChR expressed in SH-EP1 cells assessed as inhibition of carbamylcholine-induced 86Rb+ ion efflux by liquid scintillation counting relative to mecamylamine; format: functional, cell-based
[35] = target: 5-hydroxytryptamine receptor 2C (Homo sapiens) (UniProt P28335); experiment: Binding affinity to 5HT2C receptor at 10 uM by radioligand displacement assay
[36] = target: Histamine H4 receptor (Homo sapiens) (UniProt Q9H3N8); experiment: Binding affinity to histamine H4 receptor at 10 uM by radioligand displacement assay
[37] = target: Neuronal acetylcholine receptor; alpha2/beta4 (Rattus norvegicus, UniProt P12389+P12392); experiment: Displacement of [3H]epibatidine from rat alpha2beta4 receptor; format: protein-complex assay
[38] = target: Neuronal acetylcholine receptor; alpha2/beta2 (Rattus norvegicus, UniProt P12389+P12390); experiment: Displacement of [3H]epibatidine from rat alpha2beta2 receptor; format: protein-complex assay
[39] = target: D(1B) dopamine receptor (Homo sapiens) (UniProt P21918); experiment: Binding affinity to dopamine D5 receptor at 10 uM by radioligand displacement assay
[40] = target: Histamine H3 receptor (Homo sapiens) (UniProt Q9Y5N1); experiment: Binding affinity to histamine H3 receptor at 10 uM by radioligand displacement assay
[41] = target: D(3) dopamine receptor (Homo sapiens) (UniProt P35462); experiment: Binding affinity to dopamine D3 receptor at 10 uM by radioligand displacement assay
[42] = target: 5-hydroxytryptamine receptor 2A (Homo sapiens) (UniProt P28223); experiment: Binding affinity to 5HT2A receptor at 10 uM by radioligand displacement assay
[43] = target: T2, Neuronal acetylcholine receptor; alpha4/beta2; experiment: Antagonist activity at human alpha4beta2 nAChR expressed in SH-EP1 cells assessed as inhibition of carbamylcholine-induced 86Rb+ ion efflux by liquid scintillation counting; format: functional, cell-based
[44] = target: T3, Neuronal acetylcholine receptor; alpha4/beta2 (Rattus norvegicus, UniProt P09483+P12390); experiment: Displacement of [3H]epibatidine from rat alpha4beta2 receptor expressed in HEK cells; format: cell-based, HEK293
In short: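 Competition binding of [3H]epibatidine to membrane fractions from HEK cells stably transfected with rat α4 and β2 subunits; Ki values for blockade of specific binding.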

Liver microsomes = experiment: Metabolic stability in human liver microsomes at 1 uM; format: ADME, Microsome
[45] = target: Alpha-1B adrenergic receptor (Homo sapiens) (UniProt P35368); experiment: Binding affinity to Alpha-1B adrenergic receptor at 10 uM by radioligand displacement assay
[46] = target: Muscarinic acetylcholine receptor M4 (Homo sapiens) (UniProt P08173); experiment: Binding affinity to muscarinic M4 receptor at 10 uM by radioligand displacement assay
[47] = target: Alpha-1A adrenergic receptor (Homo sapiens) (UniProt P35348); experiment: Binding affinity to alpha1A adrenergic receptor at 10 uM by radioligand displacement assay
[48] = target: Sigma non-opioid intracellular receptor 1 (Homo sapiens) (UniProt Q99720); experiment: Binding affinity to sigma1 receptor at 10 uM by radioligand displacement assay
[49] = target: Alpha-2A adrenergic receptor (Homo sapiens) (UniProt P08913); experiment: Binding affinity to alpha2A adrenergic receptor at 10 uM by radioligand displacement assay
[50] = target: Delta-type opioid receptor (Homo sapiens) (UniProt P41143); experiment: Binding affinity to delta opioid receptor at 10 uM by radioligand displacement assay
[51] = target: Histamine H2 receptor (Homo sapiens) (UniProt P25021); experiment: Binding affinity to histamine H2 receptor at 10 uM by radioligand displacement assay
[52] = target: Mu-type opioid receptor (Homo sapiens) (UniProt P35372); experiment: Binding affinity to MOR at 10 uM by radioligand displacement assay
[53] = target: D(2) dopamine receptor (Homo sapiens) (UniProt P14416); experiment: Binding affinity to dopamine D2 receptor at 10 uM by radioligand displacement assay
[54] = target: T2, Neuronal acetylcholine receptor; alpha4/beta2; experiment: Agonist activity at human alpha4beta2 nAChR expressed in human SH-EP1 cells assessed as increase of carbamylcholine-induced 86Rb+ ion efflux by liquid scintillation counting; format: functional, cell-based
[55] = target: T3, Neuronal acetylcholine receptor; alpha4/beta2; experiment: Displacement of [3H]epibatidine from rat alpha4beta2 nAChR receptor; format: protein-complex assay
[56] = target: T1, Kappa-type opioid receptor; experiment: Binding affinity to kappa opioid receptor by radioligand displacement assay
[57] = target: T2, Neuronal acetylcholine receptor; alpha4/beta2; experiment: Agonist activity at human alpha4beta2 nAChR expressed in human SH-EP1 cells assessed as increase of carbamylcholine-induced 86Rb+ ion efflux by liquid scintillation counting relative to carbamylcholine; format: functional, cell-based
[58] = target: Muscarinic acetylcholine receptor M1 (Homo sapiens) (UniProt P11229); experiment: Binding affinity to muscarinic M1 receptor at 10 uM by radioligand displacement assay

T1 sequence (P41145 whole entry): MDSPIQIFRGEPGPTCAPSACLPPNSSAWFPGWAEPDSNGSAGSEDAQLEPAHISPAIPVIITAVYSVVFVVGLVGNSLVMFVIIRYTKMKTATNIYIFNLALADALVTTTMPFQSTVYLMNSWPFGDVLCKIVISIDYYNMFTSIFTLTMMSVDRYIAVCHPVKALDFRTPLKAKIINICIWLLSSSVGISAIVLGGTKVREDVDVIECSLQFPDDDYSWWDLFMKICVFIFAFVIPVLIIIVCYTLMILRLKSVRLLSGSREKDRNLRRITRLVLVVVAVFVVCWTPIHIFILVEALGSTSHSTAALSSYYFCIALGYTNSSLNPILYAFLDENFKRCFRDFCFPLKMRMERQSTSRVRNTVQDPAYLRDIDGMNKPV
T3 sequence (P09483 whole entry): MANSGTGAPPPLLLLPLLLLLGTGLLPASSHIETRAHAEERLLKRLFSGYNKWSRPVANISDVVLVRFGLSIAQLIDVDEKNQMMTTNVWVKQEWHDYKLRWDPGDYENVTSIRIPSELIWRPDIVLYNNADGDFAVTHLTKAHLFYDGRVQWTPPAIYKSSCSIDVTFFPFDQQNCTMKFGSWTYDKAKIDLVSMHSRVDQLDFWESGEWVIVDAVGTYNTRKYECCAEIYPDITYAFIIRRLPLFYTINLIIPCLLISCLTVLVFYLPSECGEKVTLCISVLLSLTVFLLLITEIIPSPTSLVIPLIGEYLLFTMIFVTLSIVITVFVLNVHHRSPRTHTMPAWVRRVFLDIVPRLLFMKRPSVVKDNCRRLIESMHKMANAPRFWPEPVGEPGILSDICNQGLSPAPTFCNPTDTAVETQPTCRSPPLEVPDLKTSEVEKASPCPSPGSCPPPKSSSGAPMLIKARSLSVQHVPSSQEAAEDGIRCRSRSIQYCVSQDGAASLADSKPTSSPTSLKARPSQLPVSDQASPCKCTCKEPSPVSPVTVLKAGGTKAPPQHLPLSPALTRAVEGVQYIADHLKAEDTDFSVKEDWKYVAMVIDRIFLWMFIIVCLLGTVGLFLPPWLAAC
T3 sequence (P12390 whole entry): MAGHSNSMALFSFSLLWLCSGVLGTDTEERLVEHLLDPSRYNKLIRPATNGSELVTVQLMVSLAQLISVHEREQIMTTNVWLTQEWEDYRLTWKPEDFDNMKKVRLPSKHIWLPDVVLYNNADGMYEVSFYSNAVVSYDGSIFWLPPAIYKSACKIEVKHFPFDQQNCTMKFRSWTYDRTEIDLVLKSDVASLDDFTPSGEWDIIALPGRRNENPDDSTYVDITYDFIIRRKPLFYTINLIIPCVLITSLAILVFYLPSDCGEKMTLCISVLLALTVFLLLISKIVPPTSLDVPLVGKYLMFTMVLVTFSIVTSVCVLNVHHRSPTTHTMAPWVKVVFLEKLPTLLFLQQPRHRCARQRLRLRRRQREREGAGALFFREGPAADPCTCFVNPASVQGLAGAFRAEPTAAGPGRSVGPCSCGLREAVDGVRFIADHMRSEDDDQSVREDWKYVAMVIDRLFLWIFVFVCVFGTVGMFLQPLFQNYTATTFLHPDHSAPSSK
T2 sequence (P17787 whole entry): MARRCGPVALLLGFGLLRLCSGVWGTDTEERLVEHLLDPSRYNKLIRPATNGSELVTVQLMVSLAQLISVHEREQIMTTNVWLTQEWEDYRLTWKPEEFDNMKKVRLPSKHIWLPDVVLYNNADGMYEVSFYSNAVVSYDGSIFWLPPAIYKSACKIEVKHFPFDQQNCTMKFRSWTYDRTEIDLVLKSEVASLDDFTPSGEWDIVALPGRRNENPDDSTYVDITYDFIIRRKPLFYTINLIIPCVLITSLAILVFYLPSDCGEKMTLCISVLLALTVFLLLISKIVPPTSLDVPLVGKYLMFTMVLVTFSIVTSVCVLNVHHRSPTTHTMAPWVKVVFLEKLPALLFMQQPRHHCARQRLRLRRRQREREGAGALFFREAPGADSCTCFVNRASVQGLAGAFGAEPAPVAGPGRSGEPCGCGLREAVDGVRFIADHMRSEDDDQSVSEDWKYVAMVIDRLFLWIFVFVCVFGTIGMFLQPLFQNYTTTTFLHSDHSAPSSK
T2 sequence (P43681 whole entry): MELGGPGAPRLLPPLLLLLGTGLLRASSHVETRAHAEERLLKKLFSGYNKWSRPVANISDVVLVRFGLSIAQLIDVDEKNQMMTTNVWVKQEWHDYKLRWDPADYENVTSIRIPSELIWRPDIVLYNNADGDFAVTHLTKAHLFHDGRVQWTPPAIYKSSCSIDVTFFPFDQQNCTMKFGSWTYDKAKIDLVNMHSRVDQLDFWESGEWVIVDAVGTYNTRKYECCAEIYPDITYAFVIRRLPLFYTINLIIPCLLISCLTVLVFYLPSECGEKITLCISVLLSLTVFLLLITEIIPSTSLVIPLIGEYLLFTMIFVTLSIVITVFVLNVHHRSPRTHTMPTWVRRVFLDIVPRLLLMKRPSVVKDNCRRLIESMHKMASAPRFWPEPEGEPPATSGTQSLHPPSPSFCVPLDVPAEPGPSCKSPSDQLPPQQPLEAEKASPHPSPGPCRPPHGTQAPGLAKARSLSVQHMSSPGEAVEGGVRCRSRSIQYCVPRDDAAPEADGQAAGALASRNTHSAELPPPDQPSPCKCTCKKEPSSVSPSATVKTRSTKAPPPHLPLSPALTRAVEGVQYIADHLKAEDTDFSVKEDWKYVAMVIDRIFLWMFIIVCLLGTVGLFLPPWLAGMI
Chain of D(4) dopamine receptor (Homo sapiens) (P21917 whole entry): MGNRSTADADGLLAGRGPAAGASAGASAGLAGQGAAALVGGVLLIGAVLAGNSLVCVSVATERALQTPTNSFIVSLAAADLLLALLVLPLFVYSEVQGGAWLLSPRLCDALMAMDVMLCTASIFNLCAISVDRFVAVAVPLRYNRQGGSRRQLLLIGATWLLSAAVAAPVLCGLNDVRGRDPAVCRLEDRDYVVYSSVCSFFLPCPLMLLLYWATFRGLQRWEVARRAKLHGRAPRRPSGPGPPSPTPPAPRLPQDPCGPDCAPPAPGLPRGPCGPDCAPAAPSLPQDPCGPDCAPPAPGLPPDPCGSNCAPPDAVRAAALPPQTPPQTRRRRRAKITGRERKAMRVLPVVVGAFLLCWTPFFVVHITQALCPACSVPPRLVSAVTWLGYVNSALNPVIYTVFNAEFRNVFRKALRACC
Chain of Histamine H2 receptor (Homo sapiens) (P25021 whole entry): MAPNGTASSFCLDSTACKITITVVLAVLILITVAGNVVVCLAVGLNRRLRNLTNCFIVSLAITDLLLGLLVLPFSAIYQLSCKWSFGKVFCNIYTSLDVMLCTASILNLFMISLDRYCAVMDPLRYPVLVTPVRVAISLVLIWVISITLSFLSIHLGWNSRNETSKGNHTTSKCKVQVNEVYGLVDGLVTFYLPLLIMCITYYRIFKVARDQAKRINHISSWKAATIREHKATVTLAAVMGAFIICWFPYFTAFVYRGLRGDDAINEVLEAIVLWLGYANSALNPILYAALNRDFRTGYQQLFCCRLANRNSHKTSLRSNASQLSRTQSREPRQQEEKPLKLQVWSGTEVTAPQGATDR
Chain of Alpha-2C adrenergic receptor (Homo sapiens) (P18825 whole entry): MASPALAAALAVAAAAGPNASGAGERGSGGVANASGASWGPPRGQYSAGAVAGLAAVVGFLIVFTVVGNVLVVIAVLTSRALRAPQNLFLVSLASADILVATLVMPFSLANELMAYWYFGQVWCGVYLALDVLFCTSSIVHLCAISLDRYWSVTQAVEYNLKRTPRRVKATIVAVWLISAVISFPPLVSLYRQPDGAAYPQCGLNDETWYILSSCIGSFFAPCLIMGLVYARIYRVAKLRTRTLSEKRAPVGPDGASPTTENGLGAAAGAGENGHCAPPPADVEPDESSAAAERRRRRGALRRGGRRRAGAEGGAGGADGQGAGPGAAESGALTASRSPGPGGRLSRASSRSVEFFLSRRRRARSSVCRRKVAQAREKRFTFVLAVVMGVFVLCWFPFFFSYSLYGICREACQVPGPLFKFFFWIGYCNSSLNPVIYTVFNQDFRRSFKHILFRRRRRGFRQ
Chain of D(2) dopamine receptor (Homo sapiens) (P14416 whole entry): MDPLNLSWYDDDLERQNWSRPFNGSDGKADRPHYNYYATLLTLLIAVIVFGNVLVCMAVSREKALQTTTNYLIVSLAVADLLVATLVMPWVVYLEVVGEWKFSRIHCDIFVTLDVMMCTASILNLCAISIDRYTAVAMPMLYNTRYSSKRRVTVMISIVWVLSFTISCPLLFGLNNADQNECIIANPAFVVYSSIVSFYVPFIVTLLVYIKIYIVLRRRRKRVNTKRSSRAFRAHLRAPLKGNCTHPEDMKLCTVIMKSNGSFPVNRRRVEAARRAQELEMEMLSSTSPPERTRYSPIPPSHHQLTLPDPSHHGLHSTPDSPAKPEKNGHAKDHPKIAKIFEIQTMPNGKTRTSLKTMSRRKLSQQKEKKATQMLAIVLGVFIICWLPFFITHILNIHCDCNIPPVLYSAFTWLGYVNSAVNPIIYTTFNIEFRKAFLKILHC
Chain of 5-hydroxytryptamine receptor 6 (Homo sapiens) (P50406 whole entry): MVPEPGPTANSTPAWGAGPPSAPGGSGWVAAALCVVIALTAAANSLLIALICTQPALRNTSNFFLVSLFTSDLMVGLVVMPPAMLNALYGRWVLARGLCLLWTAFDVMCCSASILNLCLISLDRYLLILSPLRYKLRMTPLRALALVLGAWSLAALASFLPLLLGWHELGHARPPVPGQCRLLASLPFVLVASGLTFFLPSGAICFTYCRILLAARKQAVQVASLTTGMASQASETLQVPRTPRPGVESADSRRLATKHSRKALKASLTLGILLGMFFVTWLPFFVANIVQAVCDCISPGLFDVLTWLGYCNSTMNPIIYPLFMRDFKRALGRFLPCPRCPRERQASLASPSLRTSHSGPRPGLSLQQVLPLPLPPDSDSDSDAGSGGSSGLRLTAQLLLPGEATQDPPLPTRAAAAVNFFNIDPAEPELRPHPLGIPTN

Structure (SMILES): Cl.OCCc1cc(-c2cncc(OC[C@@H]3CCN3)c2)on1
- Activity (Mus musculus [1]): Active
- Activity (Mus musculus [2]): Active
- Activity (Mus musculus [3]): 60%
- Activity (Mus musculus [4]): Active

Structure (SMILES): Cl.OCCCc1cc(-c2cncc(OC[C@@H]3CCN3)c2)on1
- Activity (Mus musculus [5]): inactive
- inhibition [6]: -3.2%
- Stability (Liver): Stable
- inhibition [7]: 2.9%
- inhibition [8]: 20%
- inhibition [9]: 21.7%
- inhibition [10]: 4.1%
- inhibition [11]: 18.8%
- PPB (Plasma): 26%
- inhibition [12]: 22%
- inhibition [13]: -1%
- Ratio Ki (Rattus norvegicus): 15000
- inhibition [14]: 26.9%
- Ki [15]: > 10000 nM
- inhibition (INH) [16]: Not Active
- inhibition [17]: 19.8%
- Activity (Mus musculus [1]): Active
- inhibition [18]: -9.9%
- inhibition [19]: 16.2%
- Activity (Mus musculus [2]): inactive
- Ki [20]: 182 nM
- inhibition [21]: 11.4%
- inhibition [22]: -6.8%
- inhibition [23]: 17.7%
- inhibition [24]: 0.3%
- inhibition [25]: 14.2%
- inhibition [26]: -3.3%
- Ki [27]: 16 nM
- inhibition [28]: 10.8%
- inhibition [29]: -4.3%
- Activity (Mus musculus [30]): inactive
- inhibition [31]: 22.3%
- inhibition [32]: -0.6%
- inhibition [33]: 7.1%
- Efficacy [34]: 68%
- inhibition [35]: 14.6%
- inhibition [36]: -4.4%
- Ki [37]: 1410 nM
- Ki [38]: 0.9 nM
- inhibition [39]: -1.8%
- inhibition [40]: 6.2%
- inhibition [41]: 15.3%
- inhibition [42]: 22.2%
- IC50 [43]: 61 nM
- Ki [44]: 0.67 nM
- Stability (Liver microsomes): Stable
- inhibition [45]: -0.4%
- inhibition [46]: 2%
- inhibition [47]: -9.5%
- Activity (Mus musculus [4]): Active
- inhibition [48]: 25.9%
- inhibition [49]: -0.5%
- inhibition [50]: 6.4%
- inhibition [51]: 42.6%
- inhibition [52]: 14.2%
- inhibition [53]: 19.8%
- EC50 [54]: 36 nM
- Ki [55]: 0.67 nM
- Ki [56]: > 10000 nM
- Efficacy [57]: 13%
- inhibition [58]: 2%
